Fewer inactive variants are shown than the library holds.
B1: tRNA (parent)
chain: GUUCCGUUGGCGUAAUGGUAACGCGUCUCCCUCCUAAGGAGAAGACUGCGGGUUCGAGUCCCGUACGGAACG

Variants of: B1
Test: yeast fitness relative to wild type (ratio to wild type); higher = fitter; tRNA-Arg(CCU), competitive growth, 37 C, YPD
Outline: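 Genotype frequency changes were the basis for Darwinian fitness relative to wild type. The frequencies came from 100-nucleotide paired-end sequencing of gene amplicons from the start population and each end population of pooled yeast strains with tRNA-Arg(CCU) gene variants at the native locus. Competition ran in YPD at 37°C for 24 hours in six replicates, genotypes needed ≥ 100 starting reads, and estimates < 0.5 were set to 0.5.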

Compared with GUUCCGUUGGCGAAAUGGUAACGCGUCCCCCACCUAAGGAGAAGACUGCGGGUUCGAGUCCCGUACGGAACG [U13A U28C U32A], GUUCCGUUGGCGAAAUGGUAACGCGUCUCCCUCCUAAGAAGAAGACUGCGGGUUCGAGUCCCGUACGGAACG [U13A G39A] is higher in yeast fitness: 0.698 for the first, 0.782 for the second.

Going from GUUCCGUUGGCGAAAUGGUAACGCGUCUGGCUCCUAAGGAGAAGACUGAGGGUUCCAGUCUCGUACGGAACG [U13A C29G C30G C49A G56C C61U] to GUUCCGUUGGCGAAAUGGUACCGCGUCUCCCUCCUAAGGAGGAGACUGCGGGUUCGAGUCCCGUACGGAACG [U13A A21C A42G], the yeast fitness falls from 0.635 to 0.502.

GUUCCGUUGGCGAAAUGGAAACGCGUCUCCCUCCUAAGGAGUAGACUGCGCGUUCGAGUCCCGUACGGAACG [U13A U19A A42U G51C] and GUUCCGUUGGCGAAAUGGUAAGGCCUUUCGCUCCUAAGGAGAAGACUGCGGGUUAGAGUCCCGUACGGAACG [U13A C22G G25C C27U C30G C55A] cannot be ordered by yeast fitness: ≤ 0.5 for the first, ≤ 0.5 for the second.

GUUCCGUUGGCGAACUGGUAACGCGUCUCCCUCCUAAGGAGAAGGCUGCGGGUUUGAGUCGCGUACGGCACG [U13A A15C A45G C55U C61G A69C] and GUUCCGUUGGCGAAAUGGUAACGCGUCUCCCUUCUAAGGAGAAGCGUGCGGGUCCGAGUCCCGUACGGUACG [U13A C33U A45C C46G U54C A69U] cannot be ordered by yeast fitness: ≤ 0.5 for the first, ≤ 0.5 for the second.

First: GUUCCGUUGGCGAAAUGGUAACGCCUCUCCCUCCUAAGGAGAAGGCUGCGGGUUCGAGUCCCGUACGGAACG [U13A G25C A45G]
Second: GUUCCGUUGGCGAAAUGGUAACGCGUCUCCCUCCUAAGGAGUAGACUGCGGGUUCGAGUCCCAUACGGAACG [U13A A42U G63A]
The yeast fitness of the first is lower: 0.535 for the first, 0.699 for the second.

First: GUUCCGUUGGCGAAAUGGUAACGCGUCUCCCUCCUAAGGAGAAGACUGCAGGUUCGAGUCCCGUACGGAACG [U13A G50A]
Second: GUUCCGUUGGCGAAGUGGUAACGCGUCUCCCUCCUAAGGAGAAGACUACGGGUUCGAGUCCCAUCCGGAACG [U13A A15G G48A G63A A65C]
The yeast fitness of the first is higher: 0.806 for the first, ≤ 0.5 for the second.

Going from GUUCCGUUGGCGAAAUGGUAACGCGUCUGCCUCCUAAGGAGAGGACUGCGGGUUCGAGUCCCGUACGGAACG [U13A C29G A43G] to GUUCCGUUGGCGAAAUGGUAACCCGUGUCCCUCCUAAGGAGAAGACUGCGGGCUCGAGUCACGUACGGAACG [U13A G23C C27G U53C C61A], the yeast fitness rises from ≤ 0.5 to 0.509.

First: GUUCCGUUGGCGAAAUGGUAACGCGUCUCCCUCCUAAGGUGAAGACUGCGGGUUUGAGUCCCGUACGGAACG [U13A A40U C55U]
Second: GUUCCGUUGGCGAAAUGGUACCGCGUCUCCCUCCCAAGAAGCGGAUUGCGGGUUCGAGUCCCGUCCGGAACG [U13A A21C U35C G39A A42C A43G C46U A65C]
The yeast fitness of the first is higher: 0.681 for the first, 0.55 for the second.

First: GUUCCGUUGGCGAAAUGGUAACGCGUCUCCCCCCUAAGGAGAAGACUGCGGGUUCGAGUCCCAUACGGAACG [U13A U32C G63A]
Second: GUUCCGUUGGCGAAAUAGUAACGCGUCUCCCUCCUAAGGAGAAGACUGCGAGUUCGAGUCCUGUACCGAACG [U13A G17A G51A C62U G67C]
The yeast fitness of the first is higher: 0.572 for the first, ≤ 0.5 for the second.

First: GUUCCGUUGGCGAAAUGGUAACGCGUCUCCCUCCUAAGGAGAAGACUGCGGGUUUGAGUCCCGUCCGGAACG [U13A C55U A65C]
Second: GUUCCGUUGGCGAAAUGGUAAGGCCUUUCGCUCCUAAGGAGAAGACUGCGGGUUCGCGUCCCGUACGGUACG [U13A C22G G25C C27U C30G A57C A69U]
The yeast fitness of the first is higher: 0.596 for the first, ≤ 0.5 for the second.

Compared with GUUCCGUUGGCGAAAUGGUAUCGCGUCUCCCUCCUAAGGAGUACACUGCGGGUUCGAGUCCCGUACGGAACG [U13A A21U A42U G44C], GUUCCGUUGGCGAACUGGUAACGCGUCUCCCUGCUAAGGAGAAGACUGUGGGUUCGAGUCCCGUACGGCACG [U13A A15C C33G C49U A69C] is lower in yeast fitness: 0.652 for the first, ≤ 0.5 for the second.

First: GUUCCGUUGGCGAAAUGGUAACGCGUCUCCCUCCUAAGGAGAAGACUGCGGGUCCGAGUCCCGUACGGAACG [U13A U54C]
Second: GUUCCGUUGGCGAAAUGGUAACGCGUCUCCCUCCUAAGGAGAAGACUGCGGGUUCGCGUCCCGUACGGAACG [U13A A57C]
The yeast fitness of the first is higher: 0.934 for the first, 0.604 for the second.

First: GUUCCGUUGGCGAUAUGGUAAAGCGUCUCCCUCCUAAGGAGAAGACUCCGGGUUCGAGUCCCGUACGGAACG [U13A A14U C22A G48C]
Second: GUUCCGUUGGCGAAAUGGUAACGCGUCUCCCUCCUAAGGAGAAGACUGCGGGUUCGAGUCCCGUACGGCACG [U13A A69C]
The yeast fitness of the first is lower: ≤ 0.5 for the first, 0.988 for the second.

GUUCCGUUGGCGAAAUGGUGACGUGUCUCCCUCCCAAGGAGAAGACUGUGGGUUCGAGUACCGUAGGGAACG [U13A A20G C24U U35C C49U C60A C66G] and GUUCCGUUGGCGAAAUGGUAACCCGUGUCCCUCCUAAGGAGAAGACUGUGGGCUCGAGUCACGUACGAAACG [U13A G23C C27G C49U U53C C61A G68A] cannot be ordered by yeast fitness: ≤ 0.5 for the first, ≤ 0.5 for the second.

Compared with GUUCCGUUGGCGAAAUGGUAACGCGUCUCCCUCCUAAGGAGAAGAUUGCGGGUUCGAGUCCCGUACGGAACG [U13A C46U], GUUCCGUUGGCGAAAUGGUAACGCGUGUCCCUCCUAAGGAGAAGACUGCGGACUCGAGUCCCCUACGGAACG [U13A C27G G52A U53C G63C] is lower in yeast fitness: 0.875 for the first, ≤ 0.5 for the second.

Going from GUUCCGUUGGCGAAGUGGUAACGCGUCUCCCUCCUAAGGAGAAGACUGCGGGUUCGAGUCCCGUAUGGAACG [U13A A15G C66U] to GUUCCGUUGGCGAAAUGGUAACGCGUUUCCCUCCUAAGGAGAAGACUGCUGGUUCGAGUCCCGUACGGAACG [U13A C27U G50U], the yeast fitness rises from 0.644 to 0.674.

GUUCCGUUGGCGACAUGGUACCGCAUCUCCCUCCUAAGGAGAAGACUGCGGGUUCGAGUCACGUACGGAACG [U13A A14C A21C G25A C61A] and GUUCCGUUGGCGAAAUGGUAACGCGUCUCCCUCAUAGGGAGAAGACUGCGGGUUCGAGUCCCGUACGGAACG [U13A C34A A37G] cannot be ordered by yeast fitness: ≤ 0.5 for the first, ≤ 0.5 for the second.

GUUCCGUUGGCGAAAUGGUAAGGCGUGUCCGUCCUAAGGAGAAGACUGCGGGUUCGAGUCGCGUACGGUACG [U13A C22G C27G C31G C61G A69U] and GUUCCGUUGGCGAAAUGGUAACGCGUCUCUCUCCUAAGGAGAAGACUGCGGGUUGGACUCCCGUACUGAACG [U13A C30U C55G G58C G67U] cannot be ordered by yeast fitness: ≤ 0.5 for the first, ≤ 0.5 for the second.

Compared with GUUCCGUUGGCGAAAUGGUACCGCGUCUCCCUCCCAAGAAGCGGAUUGCGGGUUCGAGUCCCGUACGGAACG [U13A A21C U35C G39A A42C A43G C46U], GUUCCGUUGGCGAAAUGGUCACGCGUCUCCCUCCUAAGGAGAAGACUGCGGGUUCGAGUCCCGUACGGACCG [U13A A20C A70C] is lower in yeast fitness: 0.63 for the first, ≤ 0.5 for the second.

— the RNAGym collection of RNA variant scans (doi:10.1126/science.aae0568)
